These results are taken from ChEMBL document CHEMBL5154939, “Improved Binding Affinity and Pharmacokinetics Enable Sustained Degradation of BCL6 In Vivo” (J Med Chem, 2022).

SMILES strings stand for the structures. Converted amounts (≈) assume the structure as drawn. The source made the active and inactive calls. The calls are words filed in the database; no cut-off is given here.

Data set [1] concerns the target T1, B-cell lymphoma 6 protein (Homo sapiens, UniProt P41182). Nature of the data set: Degradation of BCL6 in human OCI-Ly1 cells incubated for 2 hrs by MSD assay. It is filed as cell-based. Put shortly:
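Lysates were read by MSD sandwich immunoassay (goat capture, rabbit detection anti-BCL6, electrochemiluminescence). Signal was normalised to DMSO (high) and a reference degrader control at 2 μM (low). DC50 came from a four-parameter logistic fit, with Dmax reported.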

Data set [2] in a line: Toxicity in SCID mouse xenografted with human OCI-Ly1 cells assessed as noticeable adverse effects at 50 mg/kg, po measured for 12 to 24 hrs. It is filed as organism-based. Particulars: in vivo, time 12-24 hrs. Put shortly: (§1)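 Female SCID mice with subcutaneous OCI-Ly1 xenografts (1.5×10^7 cells in serum-free IMDM/Matrigel; tumours 0.4-0.6 cm³ at day 20) received one oral dose of 50 mg/kg or vehicle (DMSO/Kolliphor HS15/PEG400/HPMC). Groups of n=3 were sampled at 12, 16 and 24 h. Tumour lysates were analysed by Wes capillary electrophoresis, with BCL6 normalised to GAPDH.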
(In xenograft studies the graft and the host belong to different species.)

The nature of data set [3]: Toxicity in SCID mouse xenografted with human HT cells assessed as body weight loss at 50 mg/kg, po bid measured upto 22 days. It is filed as organism-based. The settings on record: in vivo, 528 h, time < 22 day. In short, it runs like this: (§2)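 HT cells grown in RPMI-1640 with 10% FBS, kept at 0.5-2 × 10^6 cells/mL. For implantation, 10^7 cells per 200 µL in serum-free RPMI plus an equal volume of Matrigel were injected subcutaneously at a single site in female SCID mice. At day 20, tumours of 0.4-0.6 cm³ were chosen, n=10 per group. Oral dosing at 50 mg/kg or vehicle was given every 12 h for 22 days (DMSO/Kolliphor HS15/PEG400/aqueous HPMC, 0.2 mL per 20 g).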

A further data set has as its system OCI-Ly1. As to the kind of experiment: Downregulation of BCL6 levels in human OCI-Ly1 cells xenografted in SCID mouse at 50 mg/kg, po measured for 12 to 24 hrs by capillary electrophoresis method. The format is functional, organism-based. The settings on record: time lower […], time upper 24.0 hrs. Put shortly: as §1
Data set [4] deals with HT. Nature of the data set: Antitumor activity against human HT cells xenografted in SCID mouse assessed as reduction in tumor growth at 50 mg/kg, po bid measured upto 22 days. The format is functional, organism-based. The settings on record: time <= 22.0 day. Put shortly: as §2
Data set [5] in a line: Cmax in BALB/c mouse at 1 mg/kg, iv or 5 mg/kg, po measured after 6 hrs post-dose by ESI-LCMS/MS based UPLC analysis. It is filed as ADME, organism-based. The arrangement: time 6 hrs, dose 5 mg/kg, route po. The settings on record: in vivo.
In data set [6] the test system is HT. As to the kind of experiment: Downregulation of BCL6 levels in human HT cells xenografted in SCID mouse at 50 mg/kg, po bid measured for 4 to 12 hrs post-dose by capillary electrophoresis method. It is filed as functional, organism-based. The settings on record: time lower 4.0 hrs, time upper […]. Put shortly:
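Female SCID mice bearing subcutaneous HT xenografts (10^7 cells with Matrigel) were dosed orally at 50 mg/kg BID, every 12 h, for 22 days; vehicle was DMSO/Kolliphor HS15/PEG400/1.25% HPMC. Tumours were taken 4 and 12 h after the final dose, snap-frozen and bead-homogenised in Tris/Triton lysis buffer. Lysates at 0.0875 mg/ml were run on Wes capillary electrophoresis, with BCL6 normalised to GAPDH.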

Data set [7] is described as follows: Clearance in BALB/c mouse at 1 mg/kg, iv or 5 mg/kg, po measured after 6 hrs post-dose by ESI-LCMS/MS based UPLC analysis relative to hepatic blood flow. It is filed as ADME, organism-based. The settings on record: in vivo.
Data set [8] addresses T1, B-cell lymphoma 6 protein.
A short description of data set [9]: Toxicity in BALB/c mouse at 1 mg/kg, iv or 5 mg/kg, po measured upto 24 hrs post-dose. It is filed as organism-based. The settings on record: in vivo.
Data set [10] is described as follows: Passive membrane permeability of compound in phosphate buffered saline at pH 7.4 at 10 uM incubated for 16 hrs by PAMPA assay based TQ-S LC-MS/MS analysis. The format is ADME. The settings on record: read-out: permeability. Put shortly: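 PAMPA with a 2% phosphatidylcholine-in-dodecane membrane. Compound at 10 µM in PBS pH 7.4 containing 1% BSA was incubated 16 h at 30 °C. Supernatants were diluted and quantified by LC-MS/MS.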
A general note: PAMPA measures passive passage across an artificial lipid membrane.

Data set [11] in a line: Kinetic aqueous solubility of the compound in 1% DMSO/PBS at pH 7.4 incubated for 2 hrs by UV-vis detection based HPLC analysis. The settings on record: PBS with 1% DMSO, read-out: Kinetic_solubility. It is filed as physicochemical. Put shortly:
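A 10 mM DMSO stock was diluted into PBS pH 7.4 to 100 µM final with 1% DMSO, shaken 2 h at 20 °C and centrifuged. The supernatant was mixed with DMSO and measured by HPLC-UV on a 5 min water:methanol gradient with 0.1% formic acid at 30 °C, against an external standard from the same stock.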

In data set [1], `C[C@H]1CCCN(c2ncc(Cl)c(Nc3ccc4c(c3)c3c(c(=O)n4C)OCC(F)(F)[C@H](C4CC4)N3)n2)C1` came in with an EC50 of 6.3 nM.

In the case of `C[C@H]1C[C@@H](N(C)C)CN(c2ncc(Cl)c(Nc3ccc4c(c3)c3c(c(=O)n4C)OCC(F)(F)[C@H](C4CC4)N3)n2)C1`, in [1], the 50% effective concentration (EC50) amounted to 9.8 nM.

In data set [1], `Cn1c(=O)c2c(c3cc(Nc4nc(N5CCC(F)(F)[C@@H](O)C5)ncc4Cl)ccc31)N[C@@H](C1CC1)C(F)(F)CO2` returned an EC50 of 7.1 nM.

On to `C[C@H]1C[C@@H](O)CN(c2ncc(Cl)c(Nc3ccc4c(c3)c3c(c(=O)n4C)OCC(F)(F)[C@H](C4CC4)N3)n2)C1`, for which the Activity result in [2], in data set [3] and in data set [9] was “Non-Toxic” each time. The outcome with OCI-Ly1, with HT [4] and in the data set on HT [6] was Active. The concentration for a half-maximal effect (EC50) in data set [1] turned out to be 0.7 nM; in data set [8] it was 1 nM. The peak concentration (Cmax) in data set [5] came out at 3950 nM. Besides, in data set [7], the CLH worked out at 6%.

On to `Cn1c(=O)c2c(c3cc(Nc4nc(N5CCC[C@H](O)C5)ncc4Cl)ccc31)N[C@@H](C1CC1)C(F)(F)CO2`, for which the 50% effective concentration (EC50) in [1] is > 2000 nM.

Consider `C[C@@H]1C[C@H](O)CN(c2ncc(Cl)c(Nc3ccc4c(c3)c3c(c(=O)n4C)OCC(F)(F)[C@H](C4CC4)N3)n2)C1`, for which the 50% effective concentration (EC50) in [1] and in data set [8] was > 2000 nM each time. For the same molecule, the Papp at 16 h, 10 µM in data set [10] came out at 16 ×10⁻⁶ cm/s.

As to `C[C@@H]1CCCN(c2ncc(Cl)c(Nc3ccc4c(c3)c3c(c(=O)n4C)OCC(F)(F)[C@H](C4CC4)N3)n2)C1`, in data set [1], the half-maximal effective concentration (EC50) is 32.6 nM.

Consider `Cn1c(=O)c2c(c3cc(Nc4nc(N5CCC[C@@H](O)C5)ncc4Cl)ccc31)N[C@@H](C1CC1)C(F)(F)CO2`, for which the EC50 in data set [1] was > 2000 nM.

Take `C[C@H]1C[C@H](O)CN(c2ncc(Cl)c(Nc3ccc4c(c3)c3c(c(=O)n4C)OCC(F)(F)[C@H](C4CC4)N3)n2)C1`: the EC50 in data set [1] was > 2000 nM.

With `CC(=O)N[C@H]1C[C@@H](C)CN(c2ncc(Cl)c(Nc3ccc4c(c3)c3c(c(=O)n4C)OCC(F)(F)[C@H](C4CC4)N3)n2)C1`, the EC50 in [1] is > 2000 nM.

For the molecule `C[C@@H]1C[C@@H](O)CN(c2ncc(Cl)c(Nc3ccc4c(c3)c3c(c(=O)n4C)OCC(F)(F)[C@H](C4CC4)N3)n2)C1`, in data set [1], the concentration giving a half-maximal response (EC50) is > 2000 nM.

Consider `Cn1c(=O)c2c(c3cc(Nc4nc(N5CCC(F)(F)[C@H](O)C5)ncc4Cl)ccc31)N[C@@H](C1CC1)C(F)(F)CO2`, for which the EC50 in data set [1] is > 2000 nM.

In data set [1], `CC(=O)N[C@@H]1C[C@H](C)CN(c2ncc(Cl)c(Nc3ccc4c(c3)c3c(c(=O)n4C)OCC(F)(F)[C@H](C4CC4)N3)n2)C1` displayed an EC50 of 2.2 nM.

Turning to `Cn1c(=O)c2c(c3cc(Nc4nc(N5CCC(F)(F)[C@H](CO)C5)ncc4Cl)ccc31)N[C@@H](C1CC1)C(F)(F)CO2`, the EC50 in data set [1] is > 2000 nM.

On to `Cn1c(=O)c2c(c3cc(Nc4nc(N5CCC(F)(F)[C@@H](CO)C5)ncc4Cl)ccc31)N[C@@H](C1CC1)C(F)(F)CO2`, for which the EC50 in [1] is 2.7 nM. The Papp at 16 h, 10 µM in data set [10] was determined as 21 ×10⁻⁶ cm/s. The solubility kinetic at 2 h in data set [11] was 13 µM (≈ 7.58 µg/mL).

`C[C@@H]1CN(c2ncc(Cl)c(Nc3ccc4c(c3)n(CCC(C)(C)O)c(=O)n4C)n2)C[C@H](C)C1(F)F`: the Papp at 16 h, 10 µM in data set [10] was 33 ×10⁻⁶ cm/s. Moreover, the Cmax in data set [5] is 1580 nM. Besides, the CLH in data set [7] turned out to be 22%.

For the molecule `Cn1c(=O)n(CCC(C)(C)O)c2cc(Nc3nc(N4CCC(F)(F)C(O)C4)ncc3Cl)ccc21` (racemic), the response in data set [1] was half-maximal at 276 nM (EC50).

As for `C[C@@H]1C[C@H](N(C)C)CN(c2ncc(Cl)c(Nc3ccc4c(c3)c3c(c(=O)n4C)OCC(F)(F)[C@H](C4CC4)N3)n2)C1`, the EC50 in data set [1] is > 2000 nM.

`C[C@H]1C[C@@H](O)CN(c2ncc(Cl)c(Nc3ccc4c(c3)n(CCC(C)(C)O)c(=O)n4C)n2)C1` (relative stereo) showed a 50% effective concentration (EC50) in [1] of 35 nM.

The term EC50 denotes the concentration giving half of the maximal effect. The Cmax is the maximum level reached in the sampled fluid or tissue.
